Most compounds without a hit are left out; they make up all but 2.5% or so of the library.
PRMT1 inh: PRMT1 methyltransferase inhibitors, primary screen, biochemical, fluorescence polarization. Protein arginine N-methyltransferase 1 (Homo sapiens), Q99873. 370,000 compounds, 1.3% hits. recombinant PRMT1, activity-based probe fluorescence polarization. inhibition, % at 2.79 µM;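 active = inhibition above about 21% made by adding two undisclosed values, limit read from the data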
TDP2 inh: human TDP2 enzyme inhibitors, primary screen, biochemical, epi absorbance, recombinant enzyme. T5PNP hydrolysis, p-nitrophenol absorbance 415 nm. inhibition, % at 12.8 µM. 370,000 compounds, 0.34% hits. AID 720702, 2013. Tyrosyl-DNA phosphodiesterase 2 (Homo sapiens), O95551;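 active = inhibition above the mean of all tested compounds plus 3 SD, set per campaign, cut at about 25% in these data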
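System – recombinant human TDP2 · Quantity – TDP2 enzyme at 120 nM final · Doses – single concentration, 12.8 µM nominal, with 1% DMSO · Incubation – 2 h at 37 °C · Measured by – epi absorbance of p-nitrophenol freed from T5PNP by hydrolysis · Read-out – % inhibition relative to enzyme-containing and enzyme-free wells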
PAD4 FP inh: human PAD4 inhibitors, primary screen, biochemical, fluorescence polarization, 1536-well format; Protein-arginine deiminase type-4 (Homo sapiens), Q9UM07; recombinant PAD4, RCA probe fluorescence polarization; inhibition, % at 6.36 µM; 330,000 compounds, 0.41% hits;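 active = percent inhibition above a cutoff equal to the mean of all tested compounds plus 3 SD, cut at about 15% in these data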
Target sequence (Q9UM07 whole entry, looked up): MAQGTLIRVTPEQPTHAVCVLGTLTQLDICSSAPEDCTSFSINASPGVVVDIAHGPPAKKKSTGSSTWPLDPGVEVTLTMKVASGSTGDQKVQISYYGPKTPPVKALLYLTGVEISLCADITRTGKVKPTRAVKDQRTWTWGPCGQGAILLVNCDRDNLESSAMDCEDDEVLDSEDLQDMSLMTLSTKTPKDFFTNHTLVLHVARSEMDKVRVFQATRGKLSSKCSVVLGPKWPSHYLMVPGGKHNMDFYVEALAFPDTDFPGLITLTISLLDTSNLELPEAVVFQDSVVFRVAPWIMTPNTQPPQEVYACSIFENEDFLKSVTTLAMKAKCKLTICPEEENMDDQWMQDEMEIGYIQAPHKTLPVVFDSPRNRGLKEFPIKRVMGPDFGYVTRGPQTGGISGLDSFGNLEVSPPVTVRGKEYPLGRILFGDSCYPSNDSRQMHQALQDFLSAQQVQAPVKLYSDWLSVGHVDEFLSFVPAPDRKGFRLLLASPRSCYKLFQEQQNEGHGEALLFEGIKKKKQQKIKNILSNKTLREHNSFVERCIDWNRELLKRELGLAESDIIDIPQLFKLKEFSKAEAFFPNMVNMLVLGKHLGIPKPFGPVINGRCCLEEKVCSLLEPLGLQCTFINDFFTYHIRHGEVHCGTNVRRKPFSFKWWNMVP
GSTO1 counter: inhibitors of recombinant GSTO1, primary screen, counter-screen for RBBP9 inhibitor project, biochemical, fluorescence polarization; Glutathione S-transferase omega-1 (Homo sapiens), P78417; activity-based probe fluorescence polarization; inhibition, % at 5.96 µM; 300,000 compounds, 1.1% hits; AID 1974, 2009;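 active = inhibition above the campaign mean inhibition plus 3 SD, cut at about 35% in these data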
Fh CTSL1 inh: Fasciola hepatica cathepsin L1 inhibitors, primary screen, counter-screen for PFM18AAP inhibitor project, biochemical, QFRET, fluorogenic peptide substrate. inhibition, % at 5.96 µM. recombinant F. hepatica cathepsin L1, Z-Leu-Arg-MCA fluorescence. AID 1906, 2009. 300,000 compounds, 0.49% hits;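 active = inhibition above the mean of all tested compounds plus 3 SD, set per screening campaign, cut at about 17% in these data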
GSTO1 confirm: GSTO1 inhibitor hit confirmation, counter-screen for RBBP9 inhibitor project, biochemical, fluorescence polarization, triplicate; shares compounds with GSTO1 counter; recombinant GSTO1, probe fluorescence polarization; inhibition, % at 5.96 µM; 2,400 compounds, 54% hits; AID 2176, 2009;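 active = inhibition above the primary screen's cutoff, its mean inhibition plus 3 SD, cut at about 35% in these data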;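 note: loss of polarization as inhibitors block binding of rhodamine sulfonate ester activity probe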
Of the large screens only hits and unclear results are named; the others gave an inactive call (follow-up assays come after a bar, where shown).

COc1cccc(/C=N/NC(=O)NC2CCCCC2)c1O	GSTO1 counter 38.3 | GSTO1 confirm inactive
COc1ccc(CCn2c(C)cc(C(=O)CSc3nnc(N)s3)c2C)cc1	none (no result: PRMT1 inh, TDP2 inh)
COc1ccc(-n2nc3ccc(N)cc3n2)cc1Cl	GSTO1 counter 53 | GSTO1 confirm 49
Cc1ccc(-n2c(SCC(=O)Nc3ccccc3-c3ccccc3)nnc2-c2cccnc2)cc1	none (no result: PAD4 FP inh, GSTO1 counter, Fh CTSL1 inh)
Oc1ccc(/C=N/Nc2cccc3cccnc23)c(O)c1	GSTO1 counter 38 | GSTO1 confirm inactive
Cc1cc(C(=O)NC(C)C2CCCO2)c(C)o1 (stereo unspecified)	GSTO1 counter 42.4 | GSTO1 confirm inactive
CCOc1cc(C2C3=C(CCCC3=O)N(CCC(=O)O)C3=C2C(=O)CCC3)ccc1OS(=O)(=O)c1ccc(C)cc1	GSTO1 counter 77.7 | GSTO1 confirm 69.8
CCOc1ccc(-n2c(SCC(=O)Nc3ccc4c(c3)OCCO4)nnc2-c2ccncc2)cc1	none (no result: PAD4 FP inh, GSTO1 counter, Fh CTSL1 inh)
COc1ccc(-c2nnc(SCC(=O)N/N=C\C=C/c3ccco3)n2-c2ccc(C)cc2)cc1	none (no result: PAD4 FP inh, GSTO1 counter, Fh CTSL1 inh)
O=C(NCc1ccc2c(c1)OCO2)c1cccc(C(=O)NCc2ccc3c(c2)OCO3)c1	none
CC(C)CN1C(=O)[C@@]2(CC(=O)N(C)C2c2ccccc2)c2cc(-n3cc(CCCC#N)nn3)ccc21 (stereo partly specified)	none (no result: PAD4 FP inh, GSTO1 counter, Fh CTSL1 inh)
O=C(CN1CCCCCC1)Nc1cc([N+](=O)[O-])ccc1Cl	GSTO1 counter 57.1 | GSTO1 confirm inactive
O=C(Nc1c(-c2ccccc2)nc2ncccn12)C1CC1	none (no result: PAD4 FP inh, GSTO1 counter, Fh CTSL1 inh)
O=C(CCl)N1N=C(c2ccco2)CC1c1ccco1 (stereo unspecified)	PRMT1 inh 38, GSTO1 counter 90 | GSTO1 confirm 97
COCC(C)OC(=O)c1c(N)n(CC(C)C)c2nc3ccccc3nc12 (stereo unspecified)	GSTO1 counter 45.1 | GSTO1 confirm inactive
CCCCCCCCN1C(=O)[C@@H](CC(=O)NCc2cccc(C(F)(F)F)c2)C[C@@]2(C(=O)OC)C1=C[C@H](C(C)C)O[C@@H]2C1CC1	none (no result: PAD4 FP inh, GSTO1 counter, Fh CTSL1 inh)
O=C1CCC[C@H]2C[C@H](NCc3ccccc3Cl)CC[C@]23CCCN13	none (no result: PAD4 FP inh, GSTO1 counter, Fh CTSL1 inh)
CCN(CC)c1ccc2c(O)cc(=O)oc2c1	GSTO1 counter 53.6 | GSTO1 confirm inactive
CC(C)[C@@H]1NC(=O)[C@H]2C[C@@]3(c4ccccc4)c4ccccc4N[C@H]3N2C1=O	none (no result: PAD4 FP inh, GSTO1 counter, Fh CTSL1 inh)
O=C(Nc1ccncc1)c1ccc2ncsc2c1	none
CC[C@]12c3[nH]c4cc(-c5ccco5)ccc4c3CCN1C(=O)[C@@H](CC(=O)NC/C=C(\C)CCC=C(C)C)C[C@@H]2C(=O)N1CCN(C(=O)c2ccco2)CC1	none (no result: PRMT1 inh, TDP2 inh, GSTO1 counter, Fh CTSL1 inh)
CCOc1ccc(C(=O)Oc2cc(C)[nH]c(=O)c2[N+](=O)[O-])cc1	GSTO1 counter 61.4 | GSTO1 confirm inactive
C[C@H]1[C@@H](OC(=O)NCc2ccc(Cl)c(Cl)c2)CC[C@@]23CCCN2C(=O)CCC[C@@H]13	none (no result: PAD4 FP inh, GSTO1 counter, Fh CTSL1 inh)
C=CCc1cccc(C=Nc2ccc(Br)cc2)c1O	none
O=C(OC12CCCN(C1)/C(=C/c1cccc(Cl)c1)C2)c1ccno1 (stereo unspecified)	none (no result: PAD4 FP inh, GSTO1 counter, Fh CTSL1 inh)
CC1(OC(=O)C2CCCC2)C(=O)C=C2C=C(c3ccsc3)N(C3CCCCC3)C=C2C1=O (stereo unspecified)	GSTO1 counter 43.3 | GSTO1 confirm inactive
COC(=O)[C@]12C[C@H](CC(=O)NCc3cccc4ccccc34)C(=O)N(Cc3ccco3)C1=C[C@H](C(C)(C)C)O[C@@H]2C	none (no result: PAD4 FP inh, GSTO1 counter, Fh CTSL1 inh)
C[C@@H]1C[C@H]2[C@@H](Cc3ccccc3)C(=O)N3[C@H](c4ccccc4)[C@H](C)C[C@H]3[C@@H](Cc3ccccc3)C(=O)N2[C@@H]1c1ccccc1	none (no result: PAD4 FP inh, GSTO1 counter, Fh CTSL1 inh)
O=C(O)CC1S/C(=N/N=C/c2ccc(-c3ccc(Cl)cc3[N+](=O)[O-])o2)NC1=O (stereo unspecified)	GSTO1 counter 50 | GSTO1 confirm inactive
CCC(Sc1nc(-c2ccccc2)c(C#N)c(=O)[nH]1)C(=O)Nc1nnc(C)s1 (stereo unspecified)	GSTO1 counter 61 | GSTO1 confirm 63
COc1ccc(O)c(C(=O)C2c3ccccc3C(=O)N2c2ccc(C)cc2)c1 (stereo unspecified)	GSTO1 counter 62.4 | GSTO1 confirm inactive
